Experimental data from different studies.
Protocols differ between the studies behind these lines.
CDK2 with cyclin A: Cyclin-dependent kinase 2, with cyclin A (CDK2, Homo sapiens, UniProt P24941)
CDK2: Cyclin-dependent kinase 2 (CDK2, Homo sapiens, UniProt P24941)
CDK2 with cyclin E: Cyclin-dependent kinase 2, with cyclin E (CDK2, Homo sapiens, UniProt P24941)

Cc1ncc(C)n2nc(/C=C/c3nc(N4CCCC4)cc(N4CCOCC4)n3)nc12 — inhibition (CDK2 with cyclin A; enzyme activity, inhibitor; 10 µM): -3%
N#CC1(c2ccccn2)CCN(Cc2cc(C(=O)O)c(=O)n3ccccc23)CC1 — remaining binding (CDK2; cell-free assay, competition with immobilised ligand; 1 µM): 100%
COc1ncccc1-c1cnn2ccc(N3CCN(C(=O)OC(C)C)CC3)nc12 — remaining binding (CDK2; binding, competition with immobilised ligand; 1 µM): 99%
Cn1cc(-c2cccc(N3CCc4c(sc5c4CC(C)(C)C5)C3=O)c2CO)cc(Nc2ccncn2)c1=O — inhibition (CDK2 with cyclin A; enzyme activity, inhibitor; 1 µM): -4%
O=c1[nH]c2ccccc2n1C1CCN(Cc2ccc(-c3[nH]c4cc5ncnc5cc4nc3-c3ccccc3)cc2)CC1 — remaining signal (CDK2 with cyclin E; cell-free assay; 0.5 µM): 95.6%
C#Cc1n[nH]c2c(-c3cn([C@@H](C)c4ccccc4)c(=O)[nH]c3=O)cc(F)cc12 — inhibition (CDK2 with cyclin A; enzyme activity, inhibitor; 0.1 µM): 6.3%
Cn1cc(-c2cc(F)cc(N3CCn4c(cc5c4CCCC5)C3=O)c2CO)cc(Nc2ccc(N3CCN(C4COC4)CC3)cn2)c1=O — inhibition (CDK2 with cyclin A; enzyme activity, inhibitor; 0.1 µM): 7%
Nc1ncc(-c2nc(N3CCOCC3)nc(N3CCOCC3)n2)c(C(F)F)n1 — remaining binding (CDK2; binding, competition with immobilised ligand; 10 µM): 100%
CC(C)(C)c1cc(C=C(C#N)C#N)cc(Br)c1O — remaining activity (CDK2 with cyclin E; enzyme activity, inhibitor; 0.5 µM): 77.6%
O=C(Nc1cccnn1)N1CCN([C@@H]2CCOc3cc(C(F)(F)F)ccc32)CC1 — inhibition (CDK2 with cyclin E; cell-free assay, inhibitor; 20 µM): 3%
Cn1cncc1[C@@](O)(COc1ccc(C#N)cc1-c1ccc(OC(F)(F)F)cc1)c1ccc(C#N)cc1 — remaining binding (CDK2; cell-free assay, competition with immobilised ligand; 1 µM): 89%
